Reference: paper PMC8962836 (Journal of Alzheimer's disease : JAD, 2016)
“And” between values parts separate entries of the source, which are not always exact repeats. Equal values may be shown once. “Also recorded” adds a separate entry of the source.

Tests used:
3xTgAD mouse model = conditions: cited from earlier work
Aβ levels = conditions: cited from earlier work
[1] = test system: calpain (calpain-generated spectrin fragment around 145 kDa); assay: Spectrin western blotting of hippocampal homogenates after in vivo treatment; set-up: species or system mouse
Procedure, shortened: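 Hippocampi were taken from mice given test compound or vehicle. Tissue was homogenized in 62.5 mM Tris-HCl pH 6.8, 3% LDS, 1 mM DTT, held 10 min at 4°C, sonicated and centrifuged (20,000 rpm, 5 min). Extracts (15 μg/lane; vehicle also 20 μg) ran on 3–8% Tris-Acetate gels. Blots were probed with spectrin and β-III-tubulin antibodies (1:1,000) for the ~145 kDa calpain fragment.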

[2] = Pharmacokinetic assessment in plasma; type: in vivo, ICR mice
Procedure, shortened: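 Male ICR mice (54 total; 3 groups of 18) were dosed i.p. with test compound in Tween-80 + DMSO diluted with vehicle. Plasma was separated by centrifugation (11,000 rpm, 5 min), stored at –80°C, and 25 μl was processed for LC/MS/MS. Calibration standards were spiked into heparinized blank mouse plasma at 3.00–10,000 ng/ml.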

AβPP/PS1 mice [3] = assay: 2-day radial-arm water maze; type: in vivo, mouse
Procedure, shortened: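 2-day RAWM in AβPP/PS1 and WT littermates given vehicle or test compound daily. Compounds were dissolved in Tween-80 + DMSO, then diluted with vehicle. Mice were trained […] to find a goal-arm platform, alternating visible and hidden platform. Investigators were blind to treatment and genotype. Data are mean ± SEM, analysed by two-way repeated-measures ANOVA.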

calpain 1 = conditions: read-out: IC50 calpain 1; cited from earlier work
[4] = test system: Aβ42-induced LTP impairment in hippocampal slices; type: cell-based, mouse; conditions: compound 650 nM co-administered with Aβ42 (200 nM, 20 min)
Procedure, shortened: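 Mouse transverse hippocampal slices (400 μm) were kept in an interface chamber at 29°C. Aβ42 oligomers were formed overnight at 4°C in ACSF, then diluted in vehicle. Test compound (Tween-80/DMSO stock diluted in vehicle) was perfused with Aβ42 for 20 min before tetanization, and responses were recorded for 120 min. Data are % of control or (co-treatment/Aβ42 alone)×100; mean ± SEM, repeated-measures two-way ANOVA.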

WT mice = conditions: mouse, in vivo, ip
AβPP/PS1 mice [5] = assay: Contextual fear conditioning; type: in vivo, mouse
Procedure, shortened: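 AβPP/PS1 and WT littermates got daily vehicle or test compound (Tween-80/DMSO, then vehicle-diluted). Training: one mouse per room, 2 min in the conditioning chamber, 0.50 mA foot shock for 2 s in the last 2 s, then 30 s more before returning to the home cage. Contextual freezing was scored. Investigators were blind to treatment and genotype; n = 8–18 per group; mean ± SEM, one-way ANOVA.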

mice = conditions: mouse, in vivo
[6] = daily treatment from age 2 months until 7 months

## CCN(CC)Cc1ccc(/C=C/c2ccccc2C(=O)NC(Cc2ccccc2)C(=O)C(N)=O)cc1 (centres unmarked) [A-705253]
3xTgAD mouse model
  Activity in 3xTgAD mouse model: rescuing memory defects, and reducing levels of BACE enzyme, Aβ deposits, and overall neuroinflammation

## CC(C)C[C@H](NS(=O)(=O)c1ccccc1)C(=O)N[C@@H](C(C)C)[C@@H](O)c1c(-c2ccccc2)c1=O [BDA-410]
Aβ levels
  Effect on Aβ levels: do not have any effect on Aβ levels

## O=C(NCc1cn(-c2ccc(F)cc2)nn1)[C@H](Cc1cscn1)NC(=O)[C@H]1O[C@@H]1C(=O)O [NYC488]
[1]; i.p. treatment for 12 days, same doses as PK
  Prevention of calpain-generated spectrin fragments in hippocampus: dramatically reduced the amount of fragments
[1]; inferred from spectrin fragment decrease after systemic administration
  Ability to cross the blood-brain barrier and inhibit calpain in the brain: cross the blood-brain barrier (BBB) and inhibit calpain in the brain
[2]; i.p., equimolar dose (7.57/7.86/7.83 mg/kg)
  Absolute bioavailability: 41.3%
[2]; plasma, i.p., equimolar dose (7.57/7.86/7.83 mg/kg)
  Half-life: 0.6 h and ~ 0.6 h
[2]; upon i.p. injection
  Absorption: rapidly absorbed
AβPP/PS1 mice [3]; WT littermates, treatment 2 to 3 months of age
  RAWM performance of WT littermates: did not affect the WT littermate performance
AβPP/PS1 mice [3]; daily treatment from age 2 months until 3 months
  Spatial memory defect (2-day RAWM) in AβPP/PS1 mice: ameliorated the defect in spatial memory; also recorded: ameliorated the deficit in RAWM performance
AβPP/PS1 mice [3]; [6]
  Spatial memory defect (2-day RAWM) in AβPP/PS1 mice: ameliorated the defect in spatial memory
Calpain 1
  IC50: < 100 nM
[4]
  Rescue of Aβ42-induced LTP impairment (phenotypic screening): robust results; also recorded: surpassed E64 benchmark in the LTP rescue assay
WT mice
  Maximum tolerated dose (MTD): 200 mg/kg
AβPP/PS1 mice [5]; daily treatment from age 2 months until 3 months, 7.57/7.86/7.83 mg/kg
  Contextual fear memory defect in AβPP/PS1 mice: ameliorated the defect in contextual fear memory
AβPP/PS1 mice [5]; [6]
  Contextual fear memory defect in AβPP/PS1 mice: ameliorated the defect in contextual fear memory
mice
  Clinical signs of toxicity after acute single dose at MTD: No clinical signs of toxicity

## CC(C)C[C@H](NC(=O)[C@H]1O[C@@H]1C(=O)O)C(=O)NCCCCN=C(N)N [E64]
Aβ levels
  Effect on Aβ levels: do not have any effect on Aβ levels
